This note sets out measurements from ChEMBL document CHEMBL5620393, “New aryl and acylsulfonamides as state-dependent inhibitors of Nav1.3 voltage-gated sodium channel” (Eur J Med Chem, 2023).

Calls of active or inactive are those of the source. The rule behind the calls is not given here. A value given as a limit tells only on which side of the number the result lay.

The target of series [1] is T1, Sodium channel protein type 3 subunit alpha (Homo sapiens, UniProt Q9NY46). Briefly: Inhibition of human Nav1.3 expressed in CHO cells under resting state by automated patch clamp electrophysiology analysis. It is filed as cell-based. In general terms: The patch-clamp technique gives a direct electrical read-out from membranes.
For series [2], the target named is T1, Sodium channel protein type 3 subunit alpha. Briefly: Inhibition of human Nav1.3 expressed in CHO cells under inactivated state by automated patch clamp electrophysiology analysis. The series is classed as cell-based.
Series [3] addresses T2, Sodium channel protein type 5 subunit alpha (Homo sapiens, UniProt Q14524). Briefly: Inhibition of human Nav1.5 expressed in CHO cells under inactivated state by automated patch clamp electrophysiology analysis. It is filed as cell-based.
Series [4] addresses T2, Sodium channel protein type 5 subunit alpha. Briefly: Inhibition of human Nav1.5 expressed in CHO cells under tonic pulse 1 by automated patch clamp electrophysiology analysis. It is filed as cell-based.
Series [5] deals with T3, Sodium channel protein type 9 subunit alpha (Homo sapiens, UniProt Q15858). The experiment in a line: Inhibition of human Nav1.7 expressed in CHO cells under resting state by automated patch clamp electrophysiology analysis. The series is classed as cell-based.
Series [6] concerns the target T2, Sodium channel protein type 5 subunit alpha. Briefly: Inhibition of human Nav1.5 expressed in CHO cells under resting state by automated patch clamp electrophysiology analysis. It is filed as cell-based.
Series [7] has as its target T3, Sodium channel protein type 9 subunit alpha. Briefly: Inhibition of human Nav1.7 expressed in CHO cells under inactivated state by automated patch clamp electrophysiology analysis. It is filed as cell-based.
Series [8] concerns the target T2, Sodium channel protein type 5 subunit alpha. The experiment in a line: Inhibition of human Nav1.5 expressed in CHO cells by automated patch clamp electrophysiology analysis.
The target is the same in series [9]. The experiment in a line: Inhibition of human Nav1.5 expressed in Xenopus laevis oocytes at closed state at 1 uM by two electrode voltage-clamp assay. The series is classed as cell-based. As to conditions: oocyte. An outline of the steps:
(§1)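 TEVC on Nav channels expressed in Xenopus laevis oocytes. Each oocyte was injected with 50 nL cRNA at 1 ng/nL and recorded 1–4 days later at 18–22 °C. Bath (mM): NaCl 96, KCl 2, CaCl2 1.8, MgCl2 2, HEPES 5, pH 7.4. Electrodes held 3 M KCl at 0.8–1.5 MΩ. Compound tested at 1 μM. Mean ± SD, n ≥ 5.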
(In general: Two-electrode voltage clamp is typically applied to oocytes expressing channels or transporters.)

Series [10] has as its target Sodium channel protein type 8 subunit alpha (Mus musculus) (UniProt Q9WTU3). Briefly: Inhibition of mouse Nav1.6 expressed in Xenopus laevis oocytes at closed state at 1 uM by two electrode voltage-clamp assay. It is filed as cell-based. As to conditions: Oocyte. An outline of the steps: as §1
Series [11] concerns the target Sodium channel protein type 1 subunit alpha (Homo sapiens) (UniProt P35498). The experiment in a line: Inhibition of human Nav1.1 expressed in Xenopus laevis oocytes at closed state at 1 uM by two electrode voltage-clamp assay. It is filed as cell-based. The note with it: Oocyte. Summed up: as §1
Series [12] concerns the target Sodium channel protein type 4 subunit alpha (Rattus norvegicus) (UniProt P15390). Briefly: Inhibition of rat Nav1.4 expressed in Xenopus laevis oocytes at closed state at 1 uM by two electrode voltage-clamp assay. The series is classed as cell-based. The note with it: Oocyte. Summed up: as §1
Series [13] deals with Sodium channel protein type 10 subunit alpha (Homo sapiens) (UniProt Q9Y5Y9). Briefly: Inhibition of human Nav1.8 expressed in Xenopus laevis oocytes at closed state at 1 uM by two electrode voltage-clamp assay. The note with it: Oocyte. The series is classed as cell-based. Summed up: as §1
The target in series [14] is Sodium channel protein type 2 subunit alpha (Rattus norvegicus) (UniProt P04775). The experiment in a line: Inhibition of rat Nav1.2 expressed in Xenopus laevis oocytes at closed state at 1 uM by two electrode voltage-clamp assay. The note with it: Oocyte. It is filed as cell-based. Summed up: as §1
For series [15], the target named is T3, Sodium channel protein type 9 subunit alpha. The experiment in a line: Inhibition of human Nav1.7 expressed in Xenopus laevis oocytes at closed state at 1 uM by two electrode voltage-clamp assay. The series is classed as cell-based. As to conditions: Oocyte. An outline of the steps:
as §1

T2 sequence (Q14524 whole entry): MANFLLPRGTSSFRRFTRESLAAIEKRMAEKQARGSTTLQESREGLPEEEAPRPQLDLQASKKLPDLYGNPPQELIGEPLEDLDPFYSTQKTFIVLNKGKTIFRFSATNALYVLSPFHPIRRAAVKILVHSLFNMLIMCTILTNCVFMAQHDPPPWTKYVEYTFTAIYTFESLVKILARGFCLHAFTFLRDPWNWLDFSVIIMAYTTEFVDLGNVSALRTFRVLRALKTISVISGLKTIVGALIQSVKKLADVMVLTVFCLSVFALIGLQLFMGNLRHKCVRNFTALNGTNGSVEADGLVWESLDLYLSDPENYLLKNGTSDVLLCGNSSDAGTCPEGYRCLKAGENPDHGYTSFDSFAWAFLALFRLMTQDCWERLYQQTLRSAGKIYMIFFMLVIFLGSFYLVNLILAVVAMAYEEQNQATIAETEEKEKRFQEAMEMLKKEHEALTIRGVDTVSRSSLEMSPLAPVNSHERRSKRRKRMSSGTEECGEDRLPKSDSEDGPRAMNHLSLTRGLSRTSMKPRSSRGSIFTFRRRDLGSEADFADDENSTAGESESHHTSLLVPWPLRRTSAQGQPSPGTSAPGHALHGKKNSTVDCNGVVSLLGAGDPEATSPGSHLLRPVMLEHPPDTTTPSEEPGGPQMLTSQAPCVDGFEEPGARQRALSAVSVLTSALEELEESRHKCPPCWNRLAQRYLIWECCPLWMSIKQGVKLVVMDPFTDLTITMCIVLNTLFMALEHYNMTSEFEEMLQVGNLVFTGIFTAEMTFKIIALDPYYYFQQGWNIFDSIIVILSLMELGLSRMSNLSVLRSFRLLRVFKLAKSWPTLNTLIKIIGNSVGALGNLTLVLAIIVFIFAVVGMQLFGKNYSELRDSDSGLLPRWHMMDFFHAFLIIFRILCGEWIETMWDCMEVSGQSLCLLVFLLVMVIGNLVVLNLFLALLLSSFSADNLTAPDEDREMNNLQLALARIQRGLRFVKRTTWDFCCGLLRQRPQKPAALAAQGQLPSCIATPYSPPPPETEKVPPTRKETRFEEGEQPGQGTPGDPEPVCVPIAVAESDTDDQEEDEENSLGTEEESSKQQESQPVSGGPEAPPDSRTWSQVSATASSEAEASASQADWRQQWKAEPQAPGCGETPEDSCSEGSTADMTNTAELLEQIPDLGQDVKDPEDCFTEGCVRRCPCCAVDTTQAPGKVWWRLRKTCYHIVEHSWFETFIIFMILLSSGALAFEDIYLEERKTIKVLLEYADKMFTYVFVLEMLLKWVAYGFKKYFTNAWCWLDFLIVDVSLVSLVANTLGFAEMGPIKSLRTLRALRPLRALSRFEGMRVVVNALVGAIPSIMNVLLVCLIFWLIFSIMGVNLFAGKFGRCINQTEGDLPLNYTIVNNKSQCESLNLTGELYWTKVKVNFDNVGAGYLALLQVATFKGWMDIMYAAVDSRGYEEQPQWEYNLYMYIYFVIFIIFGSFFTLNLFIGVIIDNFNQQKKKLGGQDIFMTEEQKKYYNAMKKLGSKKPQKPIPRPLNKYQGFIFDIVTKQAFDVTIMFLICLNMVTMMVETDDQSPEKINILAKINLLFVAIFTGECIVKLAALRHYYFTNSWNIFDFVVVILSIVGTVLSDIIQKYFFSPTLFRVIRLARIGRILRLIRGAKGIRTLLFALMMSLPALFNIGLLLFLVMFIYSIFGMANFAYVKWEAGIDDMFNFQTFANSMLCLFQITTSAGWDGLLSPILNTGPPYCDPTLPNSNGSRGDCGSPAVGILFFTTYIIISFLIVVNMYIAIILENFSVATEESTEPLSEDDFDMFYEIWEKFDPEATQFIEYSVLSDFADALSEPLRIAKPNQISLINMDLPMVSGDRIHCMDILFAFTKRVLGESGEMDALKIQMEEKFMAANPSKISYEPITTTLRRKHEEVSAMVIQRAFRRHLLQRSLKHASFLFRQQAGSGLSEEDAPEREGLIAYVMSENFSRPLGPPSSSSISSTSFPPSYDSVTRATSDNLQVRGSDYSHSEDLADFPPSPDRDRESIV
Chain of Sodium channel protein type 8 subunit alpha (Mus musculus) (Q9WTU3 whole entry): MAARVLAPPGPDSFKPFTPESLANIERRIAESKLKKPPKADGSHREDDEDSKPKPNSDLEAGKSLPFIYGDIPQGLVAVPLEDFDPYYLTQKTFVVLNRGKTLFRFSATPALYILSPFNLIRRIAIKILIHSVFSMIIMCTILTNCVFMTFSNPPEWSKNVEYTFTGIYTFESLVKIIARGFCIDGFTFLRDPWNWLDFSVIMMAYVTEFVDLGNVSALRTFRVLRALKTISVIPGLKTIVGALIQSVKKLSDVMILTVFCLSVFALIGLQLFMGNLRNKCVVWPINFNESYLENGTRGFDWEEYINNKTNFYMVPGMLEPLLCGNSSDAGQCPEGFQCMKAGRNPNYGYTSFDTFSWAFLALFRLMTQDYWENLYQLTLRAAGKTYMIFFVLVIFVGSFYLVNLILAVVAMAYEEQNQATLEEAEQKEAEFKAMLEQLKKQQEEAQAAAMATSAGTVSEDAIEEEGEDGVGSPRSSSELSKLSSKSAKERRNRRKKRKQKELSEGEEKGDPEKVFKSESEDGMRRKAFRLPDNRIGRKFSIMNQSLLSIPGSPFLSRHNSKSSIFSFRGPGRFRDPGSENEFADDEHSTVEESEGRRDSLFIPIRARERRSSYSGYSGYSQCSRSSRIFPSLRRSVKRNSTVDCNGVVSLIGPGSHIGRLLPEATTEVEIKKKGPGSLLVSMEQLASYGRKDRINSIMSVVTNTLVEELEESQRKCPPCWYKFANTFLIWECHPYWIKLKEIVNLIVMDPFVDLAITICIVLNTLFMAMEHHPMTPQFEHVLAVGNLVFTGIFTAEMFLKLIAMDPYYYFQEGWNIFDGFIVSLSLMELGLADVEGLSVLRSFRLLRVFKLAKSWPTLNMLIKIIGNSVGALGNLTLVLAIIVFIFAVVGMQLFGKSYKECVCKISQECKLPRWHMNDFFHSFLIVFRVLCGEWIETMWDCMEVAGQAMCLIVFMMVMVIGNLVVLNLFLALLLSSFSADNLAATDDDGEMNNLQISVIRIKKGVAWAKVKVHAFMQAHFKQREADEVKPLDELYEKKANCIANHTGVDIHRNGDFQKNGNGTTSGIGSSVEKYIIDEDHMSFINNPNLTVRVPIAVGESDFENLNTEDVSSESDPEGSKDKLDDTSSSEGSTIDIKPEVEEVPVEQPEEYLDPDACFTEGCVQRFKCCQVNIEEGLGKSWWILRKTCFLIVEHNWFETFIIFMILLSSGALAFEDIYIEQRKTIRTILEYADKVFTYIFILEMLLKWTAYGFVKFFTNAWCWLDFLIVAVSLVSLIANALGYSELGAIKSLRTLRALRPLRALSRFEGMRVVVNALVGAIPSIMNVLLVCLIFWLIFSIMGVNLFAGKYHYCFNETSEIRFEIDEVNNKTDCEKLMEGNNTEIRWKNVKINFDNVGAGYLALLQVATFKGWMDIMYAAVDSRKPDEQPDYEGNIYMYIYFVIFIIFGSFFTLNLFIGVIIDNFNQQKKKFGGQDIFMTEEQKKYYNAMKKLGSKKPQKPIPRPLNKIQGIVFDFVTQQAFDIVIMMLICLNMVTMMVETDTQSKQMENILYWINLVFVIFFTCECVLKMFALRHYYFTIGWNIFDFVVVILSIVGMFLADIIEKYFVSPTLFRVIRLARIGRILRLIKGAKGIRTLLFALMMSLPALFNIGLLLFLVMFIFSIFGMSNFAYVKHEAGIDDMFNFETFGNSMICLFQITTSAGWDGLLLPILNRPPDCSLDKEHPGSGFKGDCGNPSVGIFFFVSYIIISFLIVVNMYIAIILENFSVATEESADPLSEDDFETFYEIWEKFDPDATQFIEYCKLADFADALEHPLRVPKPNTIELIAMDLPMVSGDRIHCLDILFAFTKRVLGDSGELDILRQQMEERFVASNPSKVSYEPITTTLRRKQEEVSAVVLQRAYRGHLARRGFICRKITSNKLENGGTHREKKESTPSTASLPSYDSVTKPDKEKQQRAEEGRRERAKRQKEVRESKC

In general, IC50 refers to the concentration that inhibits the measured activity by half. Consider `NC1=N[C@H](O)[C@H]2[C@H]3O[C@]4(O)O[C@@H]([C@@H](O)[C@@]2(N1)[C@@H]4O)[C@]3(O)CO` [TETRODOTOXIN], for which the IC50 in series [1] was 0.004 µM; in [2], 0.001 µM.
As for `O=C(Nc1nccs1)c1ccc(NC(=O)[C@@H]2C[C@H]2c2ccccc2)cc1`, the IC50 in [3], in [4], in series [5], in [6], in [7] and in [8] was over 30 µM throughout.
For the compound `CN(C)S(=O)(=O)NC(=O)c1ccc(NC(=O)c2cccn2Cc2ccc(Cl)cc2)cc1`, the “inhibition (INH)” value in series [9] is recorded as “Not Active”.
Same read-out and setting: the result for `CN(C)S(=O)(=O)NC(=O)c1ccc(NC(=O)[C@@H]2C[C@H]2c2ccccc2)cc1` reads “Not Active”.
Turning to `CC1CCCCN1C(=O)c1ccc(NS(=O)(=O)c2ccc3[nH]c(=O)[nH]c3c2)cc1` (stereo not drawn), the IC50 in series [1] and in series [2] was over 30 µM in each case.
Turning to `Cc1nn(C)cc1/C=C(\C#N)C(=O)Nc1ccc(S(=O)(=O)Nc2nccs2)cc1`, the IC50 in series [1] was 26 µM; in series [4] it was over 30 µM; in series [2] it was 3.8 µM; in [8], over 30 µM. The inhibition result in series [10], in series [11], in series [12], in series [13], in [14] and in series [15] was “inactive” throughout. In series [9], the “inhibition (INH)” value is “Not Active”.
Take `O=C(Nc1ccc(S(=O)(=O)Nc2nccs2)cc1)c1cccn1Cc1ccccc1`: the “inhibition (INH)” value in series [9] is listed as “Not Active”. Besides, the half-inhibitory concentration (IC50) in [4] and in series [8] was over 30 µM each time.
Consider `CN(C)S(=O)(=O)NC(=O)c1ccc(NC(=O)c2cc3ccccc3o2)cc1`, for which the “inhibition (INH)” value in series [9] was “Not Active”.
Take `O=C(Nc1cccc(S(=O)(=O)Nc2nccs2)c1)c1cccn1Cc1ccc(Cl)cc1`: the “inhibition (INH)” value in series [9] is on record as “Not Active”. The IC50 in series [4] and in [8] was over 30 µM each time.
`CC(=O)NS(=O)(=O)c1ccc(NC(=O)c2cc(Br)c(Br)n2-c2ccccc2)cc1`: the IC50 in [1] is over 30 µM; in [2], 19 µM.
With `O=C(Nc1ccc(S(=O)(=O)Nc2nccs2)cc1)c1cccn1-c1ccccc1`, the “inhibition (INH)” value in [9] is “Not Active”. Also, the IC50 in [4] and in [8] was over 30 µM in each case.
`O=C(Nc1ccc(S(=O)(=O)Nc2nccs2)cc1)c1cc(Br)c(Br)n1Cc1ccccc1`: the IC50 in series [3] is 3.5 µM; in series [4], over 30 µM; in series [5], over 30 µM; in series [6], over 30 µM; in [7] it was 7.1 µM; in [8] it was over 30 µM. Also, the “inhibition (INH)” value in series [9] is “Not Active”.
Take `CS(=O)(=O)NC(=O)c1ccc(NC(=O)C2CC2c2ccc(F)c(F)c2)cc1` (racemic): the IC50 in [1] and in series [2] was over 30 µM in each case. Besides, the inhibition entry in series [10], in series [11], in series [12], in series [13], in [14] and in [15] was “inactive” each time. Moreover, the “inhibition (INH)” value in [9] is reported as “Not Active”.
As to `CS(=O)(=O)NC(=O)c1ccc(NC(=O)c2cccn2Cc2ccc(Cl)cc2)cc1`, the IC50 in series [1] and in [2] was over 30 µM in each case. Besides, the inhibition result in series [10], in series [11], in [12], in series [13], in [14] and in series [15] was “inactive” throughout. The “inhibition (INH)” value in series [9] is given as “Not Active”.
Consider `C[C@H](Oc1ccc(Cl)cc1)C(=O)Nc1ccc(C(=O)NS(C)(=O)=O)cc1`, for which the “inhibition (INH)” value in [9] is listed as “Not Active”.
For `C[C@@H](Oc1ccc(Cl)cc1)C(=O)Nc1ccc(C(=O)NS(=O)(=O)N(C)C)cc1`, the “inhibition (INH)” value in series [9] is listed as “Not Active”.
Take `O=C(Nc1ccc(S(=O)(=O)Nc2nccs2)cc1)[C@@H]1C[C@H]1c1ccccc1`: the IC50 came to 18 µM in series [1] (cho) and 0.056 µM in series [2] (cho).
Take `CS(=O)(=O)NC(=O)c1ccc(OC[C@@H]2C[C@H]2c2ccccc2)cc1`: the “inhibition (INH)” value in series [9] is listed as “Not Active”. For the same compound, the IC50 in series [4] and in series [8] was over 30 µM each time.
Consider `O=C(Nc1ccc(S(=O)(=O)Nc2nccs2)cc1)c1cccn1Cc1ccc(Cl)cc1`, for which the IC50 was 3.7 µM in series [3]; over 30 µM in series [4]; over 30 µM in [5]; over 30 µM in [6]; 8.4 µM in series [7]; over 30 µM in series [8]. The “inhibition (INH)” value in [9] is “Not Active”.
As to `CC(=O)NS(=O)(=O)c1ccc(NC(=O)c2cccn2Cc2ccc(Cl)cc2)cc1`, the “inhibition (INH)” value in series [9] is recorded as “Not Active”.
On to `O=C(Nc1cccc(S(=O)(=O)Nc2nccs2)c1)c1cccn1Cc1ccccc1`, for which, in [9], the “inhibition (INH)” value is listed as “Not Active”. The IC50 in series [4] and in series [8] was over 30 µM throughout.
Consider `CS(=O)(=O)NC(=O)c1ccc(NC(=O)c2cc(Br)c(Br)n2-c2ccccc2)cc1`, for which the “inhibition (INH)” value in series [9] is “Not Active”.
Still for that read-out and setting: the result for `CC(=O)NS(=O)(=O)c1ccc(NC(=O)c2cc(Br)c(Br)n2Cc2ccccc2)cc1` reads “Not Active”.
For `CS(=O)(=O)NC(=O)c1ccc(NC(=O)[C@@H]2C[C@H]2c2ccccc2)cc1`, the IC50 in series [1] and in [2] was over 30 µM in each case. In addition, the inhibition entry in series [10], in series [11], in series [12], in [13], in series [14] and in series [15] was “inactive” in each case. For the same compound, in series [9], the “inhibition (INH)” value is “Not Active”.
As for `CC1CCCC(C)N1S(=O)(=O)c1ccc(NS(=O)(=O)c2ccc3c(c2)CC(=O)N3C)cc1` (stereo not drawn), the IC50 in series [1] is over 30 µM; in [2] it was 28 µM.
In the same order, the values of `CC(NS(=O)(=O)c1ccc(C2=CC(c3ccc(Cl)cc3)n3nnnc3N2)cc1)C(=O)O` (stereo not drawn) are over 30 µM and over 30 µM.
The matching figures for `CC(CCc1ccc(O)cc1)NC(=O)Nc1ccc(S(=O)(=O)N2CCCC2)cc1` (stereo not drawn): over 30 µM and 20 µM.
On to `CS(=O)(=O)NC(=O)c1cccc(OC[C@@H]2C[C@H]2c2ccccc2)c1`, for which the IC50 in series [1], in series [4], in series [2] and in [8] was over 30 µM in each case. For the same compound, the inhibition entry in series [10], in [11], in series [12], in [13], in series [14] and in [15] was “inactive” throughout. Besides, the “inhibition (INH)” value in series [9] is given as “Not Active”.
In the case of `CN(C)CCC=C1c2ccccc2CCc2ccccc21` [AMITRIPTYLINE], the IC50 in series [3] was found to be 1.2 µM; in series [4], 11 µM; in series [5], 10 µM; in series [6], 20 µM; in series [7], 2.3 µM; in series [8], 6.9 µM.
Consider `CC(=O)NS(=O)(=O)c1ccc(NC(=O)CC(C)c2ccccc2)cc1` (stereo not drawn), for which the figures for the IC50 in [1] and in series [2] were over 30 µM and 21 µM, respectively.
For the compound `CC(=O)NS(=O)(=O)c1ccc(NC(=O)[C@@H]2C[C@H]2c2ccccc2)cc1`, in [9], the “inhibition (INH)” value is listed as “Not Active”. Further, the IC50 in series [4] and in series [8] was over 30 µM throughout.
As for `C[C@@H](Oc1ccc(Cl)cc1)C(=O)Nc1ccc(C(=O)NS(C)(=O)=O)cc1`, the “inhibition (INH)” value in series [9] is “Not Active”.
On the same count and under the same terms, the result for `Cc1nc(-c2c(Cl)cccc2Cl)sc1C(=O)N[C@@H](Cc1ccccc1)C(=O)O` reads “Not Active”.
On to `CC(=O)NS(=O)(=O)c1ccc(NC(=O)c2cccn2Cc2ccccc2)cc1`, for which the IC50 was over 30 µM in [1] and 23 µM in series [2].
As for `O=C(Nc1cccc(S(=O)(=O)Nc2nccs2)c1)[C@@H]1C[C@H]1c1ccccc1`, the “inhibition (INH)” value in [9] was “Not Active”. Besides, the IC50 in series [4] and in series [8] was over 30 µM in each case.
As to `CS(=O)(=O)NC(=O)c1ccc(NC(=O)c2cc(Br)c(Br)n2Cc2ccccc2)cc1`, the “inhibition (INH)” value in series [9] is listed as “Not Active”.
Regarding `O=C(Nc1cccc(S(=O)(=O)Nc2nccs2)c1)c1cc(Br)c(Br)n1Cc1ccccc1`, the “inhibition (INH)” value in series [9] is reported as “Not Active”. For the same compound, the IC50 in series [4] and in [8] was over 30 µM in each case.
